Test results reported in paper PMC12137828 (Nature Communications, 2025).
Like-named read-outs stand apart in the source and are kept apart here.

Experiments:
cyanobacteria = conditions: by targeting DHAD ref 3; cited from earlier work
AtDHAD = biological target: T1, AtDHAD (Arabidopsis thaliana, UniProt Q9LIR4); experiment: MST assay, binding affinity
T1 sequence (Q9LIR4 35-608): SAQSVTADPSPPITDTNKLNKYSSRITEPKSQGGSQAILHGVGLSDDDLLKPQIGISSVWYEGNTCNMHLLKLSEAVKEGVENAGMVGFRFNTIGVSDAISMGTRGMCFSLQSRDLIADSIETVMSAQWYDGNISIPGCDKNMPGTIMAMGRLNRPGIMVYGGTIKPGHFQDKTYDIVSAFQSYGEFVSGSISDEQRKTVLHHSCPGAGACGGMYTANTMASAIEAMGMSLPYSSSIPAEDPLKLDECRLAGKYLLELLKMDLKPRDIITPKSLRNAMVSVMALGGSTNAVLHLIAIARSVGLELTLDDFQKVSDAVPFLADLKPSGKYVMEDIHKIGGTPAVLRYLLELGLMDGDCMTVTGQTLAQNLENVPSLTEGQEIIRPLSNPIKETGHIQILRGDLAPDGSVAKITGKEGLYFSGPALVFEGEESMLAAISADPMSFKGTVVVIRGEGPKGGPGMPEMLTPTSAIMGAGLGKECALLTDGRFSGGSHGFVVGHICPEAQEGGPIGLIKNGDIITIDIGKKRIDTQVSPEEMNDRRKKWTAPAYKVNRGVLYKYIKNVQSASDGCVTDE
How it was run: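 AtDHAD was expressed in E. coli BL21(DE3) under IPTG induction, with FeCl3 and L-Ara added to stabilise the [2Fe-2S] cluster. It was purified by Ni-NTA anaerobically and lysine-labelled with RED-NHS dye. Ligand from 10−10 to 10−1 M was incubated with 50 nM labelled protein for 30 min at 4 °C in phosphate buffer (0.05% Tween 20, pH 7.4). Excitation was 100% or 40%, with medium MST power. Kd is given as mean ± SD.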

[1] = tested on: glufosinate-resistant Arabidopsis thaliana; conditions: 250 µM ref 2; cited from earlier work
[2] = tested on: 2-week-old A. thaliana plants; experiment: Postemergence treatment of A. thaliana; type: in vivo, Arabidopsis thaliana
How it was run: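 Col-0 seeds were chilled at 4 °C for 3 days and grown in soil pots in a light incubator at 22 °C with an 8 h light/16 h dark cycle. Test compound was dissolved in DMSO and diluted with 0.5% aqueous Tween 80 to a final 200 μg/mL (DMSO below 5%), then applied by foliar spray. Fresh weight inhibition was read out.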

| Compound | growth of cyanobacteria (cyanobacteria) | Kd (AtDHAD; Kd) [µM] | herbicidal activity against glufosinate-resistant Arabidopsis thaliana [1] | Fresh weight inhibition rate (%) ([2]; 200 μg/mL foliar spray, 20 days after treatment) | symptoms after postemergence treatment of two-week-old plants ([2]; foliar spray, 200 μg/mL) | Kd (AtDHAD) [µM] |
| --- | --- | --- | --- | --- | --- | --- |
| O=C(O)C(O)C(=O)O [TA, tartronic acid] | inhibited the growth of cyanobacteria | 507 | – | – | – | – |
| CC(C)(O)C(O)C(=O)O (stereo not shown) [Substrate (dihydroxyisovalerate), 2,3-dihydroxy-3-methylbutanoic acid] | – | 5.39 | – | – | – | – |
| aspterric acid [AA] | – | – | exhibits herbicidal activity | 55.96 | cessation of new leaf production and the onset of leaf wilting | 3.41 |
